What all share (assay type): functional
For one test, the species on record is Homo sapiens. Nature of the test: (§1) Antiproliferative activity against human RKOp27IND cells assessed as growth inhibition at 3.16 ug/ml after 48 hrs by XTT assay. Put shortly: (§2)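 This is the same 48 h XTT assay: 10-point half-log series, 0.3% final DMSO, 3 h XTT/PMS, A490, with untreated cells as 0% and blanks as 100% inhibition. Inhibition at the highest tested concentration was scored as none (<30%) or moderate (≥30%).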
For orientation: Tetrazolium assays rely on reduction of a dye to a coloured formazan, in cell work by metabolically active cells.

The nature of test [1]: as §1. Put shortly: as §2
A further test deals with KB. Nature of the test: Antiproliferative activity against human KB/HeLa cells assessed as growth inhibition at 3.16 ug/ml after 48 hrs by XTT assay. The procedure, abridged: as §2
The next test has as its system SK-OV-3. Nature of the test: Antiproliferative activity against human SKOV3 cells assessed as growth inhibition at 3.16 ug/ml after 48 hrs by XTT assay. Put shortly: as §2
Another test has as its system NCI-H460. Nature of the test: Antiproliferative activity against human NCI-H460 cells assessed as growth inhibition at 3.16 ug/ml after 48 hrs by XTT assay. Put shortly: as §2
The next test relates to RKOp27. Nature of the test: (§3) Antiproliferative activity against human RKOp27 cells assessed as growth inhibition at 3.16 ug/ml after 48 hrs by XTT assay. The procedure, abridged:
as §2

The nature of test [2]: as §3. Particulars: RKOp27, 48 h. The procedure, abridged: as §2
For the next test, the system named is SF-268. In words: Antiproliferative activity against human SF268 cells assessed as growth inhibition at 3.16 ug/ml after 48 hrs by XTT assay. Put shortly: as §2

Molecules are shown by their SMILES. Calls of active or inactive are those of the source. No cut-off for these calls is given here.

This is an account of results in ChEMBL document CHEMBL1770061, “Synthesis and antiproliferative activity of new cytotoxic azanaphthoquinone pyrrolo-annelated derivatives: Part II” (Bioorg Med Chem Lett, 2011).

As to `CN(C)CCc1cn(CCOS(C)(=O)=O)c2c1C(=O)c1ccncc1C2=O`, the inhibition result in the test listed under Homo sapiens, with KB, in the test on SK-OV-3, with NCI-H460, in the test with RKOp27 and in the test on SF-268 was “inactive” each time. Besides, the inhibition (usually the share of the control response that was lost under treatment) at 3.16 µg/mL in test [1] is less than 30%; in the test on NCI-H460 (NCI-H460, 48 h) it was less than 30%; in test [2], less than 30%.
